Screening results deposited in PubChem by several laboratories.
An excerpt weighted towards active compounds, which were near 0.74% of everything screened.
RGS16-Gao HTS = modulates binding between human RGS16 and Galphao | O15492+P09471 | bead-based flow cytometry RGS16-Galphao binding, fluorescence; actives lie on both sides | binding response (% of control), % at 10 µM | hit rate 0.38% among 220,000 | AID 1441;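 further: Galphao activated by GDP with aluminum fluoride before binding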
Target sequence (O15492 whole entry, looked up): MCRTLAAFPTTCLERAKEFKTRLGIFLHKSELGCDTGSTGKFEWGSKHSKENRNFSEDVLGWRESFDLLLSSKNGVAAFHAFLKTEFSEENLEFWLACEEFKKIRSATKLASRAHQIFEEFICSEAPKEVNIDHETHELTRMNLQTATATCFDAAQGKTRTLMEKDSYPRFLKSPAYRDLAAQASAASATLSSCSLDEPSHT
Target sequence (P09471 whole entry, looked up): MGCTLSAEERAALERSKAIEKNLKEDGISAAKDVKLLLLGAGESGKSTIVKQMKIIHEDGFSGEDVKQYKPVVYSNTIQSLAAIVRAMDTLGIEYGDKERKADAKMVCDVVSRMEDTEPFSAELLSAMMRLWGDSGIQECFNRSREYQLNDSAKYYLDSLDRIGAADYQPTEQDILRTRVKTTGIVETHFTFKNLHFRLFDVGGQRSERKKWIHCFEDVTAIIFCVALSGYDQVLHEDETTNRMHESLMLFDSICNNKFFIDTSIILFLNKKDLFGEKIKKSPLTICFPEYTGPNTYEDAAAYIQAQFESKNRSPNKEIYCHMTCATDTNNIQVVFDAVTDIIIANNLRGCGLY
RGS8-Gao = regulators of human RGS8-Galphao interaction; P09471; multiplexed bead flow cytometry, RGS8-Galphao binding; actives lie on both sides; response (percent of control binding), % at 10 µM; hit rate 0.34% among 220,000; AID 1423; in the data active means response below about 60% or above about 140%; inactive means in between;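 further: Galphao activated as the GDP aluminium fluoride complex binding bead-coupled RGS8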
Target sequence (P09471 whole entry, looked up): as above
RGS7-Gao = regulators of human RGS7-Galphao interaction; hit rate 0.35% among 220,000; Multiplexed bead flow cytometry, RGS7-Galphao binding; actives lie on both sides; AID 1439; binding response (% of control), % at 10 µM; in the data active means binding response below about 49% or above about 150%; inconclusive means no clear call, values can overlap the other calls; inactive means in between;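 further: fluorescent Galphao held in activated GDP-AlF4 state binding bead-coupled RGS7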
RGS4-Gao reg = human RGS4-Galphao interaction regulation; P09471; Multiplexed bead flow cytometry, RGS4-Galphao binding; actives lie on both sides; binding response (% of control), % at 10 µM; hit rate 0.33% among 220,000; in the data active means binding response below about 49% or above about 150%; inactive means in between;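 further: fluorescent Galphao activated with aluminum fluoride binding bead-coupled RGS4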
Biofilm kill mix = mixture kills Candida albicans biofilm cells | C. albicans biofilm persisters + clotrimazole, fluorescence viability; primary screen in compound mixtures of four per well | inhibition, % at 7.6 µM | hit rate 0.02% among 120,000 | AID 1242;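 active means inhibition above 30.3% in the primary screen of four-compound pools, then above 30% when the compound was retested; inconclusive means passed the primary limit but could not be retested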;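 further: compounds exposed to preformed 24 h biofilms for 48 h; 0% = untreated biofilm control and 100% = clotrimazole plus chlorhexidine kill blank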
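Incubation: 24 h biofilm formation, then 48 h compound exposure, 37 °C | Material: C. albicans biofilms | Buffer or medium: RPMI/MOPS medium, pH 7.0 | Measured by: 2-h Alamar Blue fluorescence, 535/590 nm excitation/emission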
RGS-Gao = RGS4-Galphao interaction regulator (human); shares compounds with RGS16-Gao HTS; multiplexed bead flow cytometry, RGS–Galpha-o binding; RGS4–Galpha-o binding response, % at 10 µM; hit rate 99% among 1,600;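 further: fluorescently labeled Galpha-o bound to GDP with aluminium fluoride binding biotinylated RGS beads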
Avidin counter = biotin-avidin bead binding disruption counter-screen | shares compounds with RGS16-Gao HTS | streptavidin beads, fluorescein-biotin binding, flow cytometry | inhibition, % at 10 µM | 1,700 tested, under 10 active | AID 1783;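 active means inhibition above 50%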;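 further: median green fluorescence of gated singlet beads compared with DMSO control wells; 0% = DMSO wells and 100% = complete loss of bead fluorescence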
RGS8-Gao single = RGS8-Galphao interaction regulation, single point confirmation | hit rate 3% among 1,700 | bead-based flow cytometry RGS8-Galphao binding, fluorescence; actives lie on both sides | shares compounds with RGS16-Gao HTS | AID 1836 | binding response (% of control), % at 10 µM; in the data active means binding response below about 72% or above about 130%; inactive means in between;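 further: Galphao activated as GDP AlF4 complex before binding bead RGS8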
RGS7-Gao single = confirmation of regulators of human RGS7-Galphao interaction; bead-based flow cytometry RGS7-Galphao binding; actives lie on both sides; response (percent of control binding), % at 10 µM; shares compounds with RGS16-Gao HTS; hit rate 7.8% among 1,700; AID 1837; in the data active means response below about 75% or above about 130%; inactive means in between;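 further: fluorescent Galphao activated with GDP and aluminum fluoride binding bead-coupled RGS7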
RGS16-Gao conf = RGS16-Galphao interaction regulation, single point confirmation | shares compounds with RGS16-Gao HTS | bead-based flow cytometry, RGS16-Galphao binding; actives lie on both sides | response (% of control binding), % at 10 µM | hit rate 4% among 1,700; in the data active means response below about 74% or above about 130%; inactive means in between;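 further: Galphao activated as the GDP aluminium fluoride complex binding bead-coupled RGS16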
RGS4-Gao single = RGS4-Galphao interaction regulation, single point confirmation | shares compounds with RGS16-Gao HTS | RGS4-Galphao binding, multiplexed bead flow cytometry; actives lie on both sides | binding response (% of control), % at 10 µM | hit rate 4% among 1,700 | AID 1840; in the data active means binding response below about 74% or above about 130%; inactive means in between
RGS19-Gao single = RGS19-Galphao interaction regulation, single point confirmation; shares compounds with RGS16-Gao HTS; bead-based flow cytometry RGS19-Galphao binding; actives lie on both sides; response (percent of control binding), % at 10 µM; hit rate 5% among 1,700; AID 1841; in the data active means response below about 50% or above about 160%; inactive means in between;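 further: 100% = no compound control and 0% = blank background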
* = called active by the depositor; ? = inconclusive; · = not tested or not shown; [ ] = dose if it differs, or a comment. Unless noted, how the calls were made is not given here.

SMILES | RGS16-Gao HTS | RGS8-Gao | RGS7-Gao | RGS4-Gao reg | Biofilm kill mix | Avidin counter | RGS8-Gao single | RGS7-Gao single | RGS16-Gao conf | RGS4-Gao single | RGS19-Gao single | others
Cc1ccc(CNC(=O)Cn2cccc2C(=O)c2ccccc2)cc1 | · | · | 119.0 | 102.3 | · | -2.4 | 100.8 | 94.0 | 100.2 | 100.3 | 93.3
COc1ccc(S(=O)(=O)n2nc(OCc3cccs3)cc2N)cc1 | 113.7 | 105.5 | 113.6 | 111.6 | 15.4 | · | · | · | · | · | ·
Cn1cc(-c2nnnn2-c2ccc(Cl)cc2)c(=O)c2ccccc21 | 356.7 | 143.7*[activator] | 123.9 | 129.7 | · | -0.2 | 101.5 | 96.3 | 104.3 | 100.0 | 96.5 | RGS-Gao=129.7*
CCCNC(=O)NC(=O)COC(=O)CNS(=O)(=O)/C=C/c1ccccc1 | 107.2 | 102.0 | 107.1 | 106.8 | 17.9 | · | · | · | · | · | ·
COc1ccc(OCCOc2ccccc2[N+](=O)[O-])cc1 | 179.8*[activator] | 125.7 | 111.0 | 116.7 | 16.2 | -0.5 | 100.4 | 102.8 | 100.6 | 101.6 | 93.6 | RGS-Gao=116.7*
O=C(N/N=C1\CCCc2ccccc21)c1cccc(Br)c1 | 101.5 | 98.8 | 100.4 | 101.3 | 10.5 | · | · | · | · | · | ·
O=C(c1cc([N+](=O)[O-])ccc1N1CCOCC1)N1CCOCC1 | 70.0 | 89.0 | 97.9 | 95.8 | 17.3 | · | · | · | · | · | ·
COC(=O)c1sc(-c2ccc(Cl)cc2)cc1N | 99.6 | 101.1 | ? | 103.8 | 27.4 | · | · | · | · | · | ·
CC1CN(C(=O)/C=C/c2ccc([N+](=O)[O-])s2)CC(C)O1 (stereo unspecified) | 111.5 | 105.7 | 102.6 | 105.7 | 18.0 | · | · | · | · | · | ·
CCCc1nc(SCC(=O)c2ccc(OC)cc2)c2ccccc2n1 | · | · | · | · | 10.0 | 1.7 | 102.5 | 104.7 | 104.2 | 103.2 | 106.5
CCn1c(=O)c([N+](=O)[O-])c(N2CCN(Cc3ccc4c(c3)OCO4)CC2)c2ccccc21 | 97.7 | 98.0 | ? | 97.8 | 20.0 | · | · | · | · | · | ·
CCc1ccc(CCC(=O)Nc2nnc(C)s2)o1 | 92.0 | 95.4 | 90.7 | 93.5 | · | · | · | · | · | · | ·
C[N+](C)(CC#Cc1ccccc1)CC(=O)c1ccc(Cl)cc1 | 23.4* | 84.1 | 114.9 | 113.6 | 6.2 | 1.0 | 98.2 | 98.6 | 98.5 | 100.5 | 97.9 | RGS-Gao=113.6*
Cc1ccccc1-n1c(SCC(=O)NC(N)=O)nc2sc(-c3ccccc3)cc2c1=O | -3.3* | 65.3 | 78.9 | 80.8 | 13.9 | 0.9 | 102.5 | 102.9 | 106.3 | 104.0 | 104.2 | RGS-Gao=80.8*
CC(C)C(NS(=O)(=O)c1cccc2nsnc12)C(=O)Nc1nc2ccc(Cl)cc2s1 (stereo unspecified) | 102.8 | 100.7 | 104.2 | 100.3 | · | · | · | · | · | · | ·
Cc1ccc(Nc2nc(N)nc(CN3CCN(Cc4ccc5c(c4)OCO5)CC3)n2)cc1Cl | -169.9 | 75.1 | 45.3* | -9.2* | · | 0.6 | 101.2 | 99.2 | 100.7 | 102.4 | 103.3
O=C(Nc1ccc2c(c1)OCO2)C1CCN(C(=O)c2ccc(Cl)cc2)CC1 | 104.7 | 100.1 | 101.4 | 102.3 | 0.4 | · | · | · | · | · | ·
COC(=O)c1c(-c2c(Cl)cccc2Cl)noc1NC(=O)NN1CCCCC1 | 102.5 | 102.8 | ? | 103.3 | 14.4 | · | · | · | · | · | ·
Cc1ccc(C(=O)c2cc([N+](=O)[O-])ccc2N2CCOCC2)cc1 | 21.2* | 84.7 | 88.9 | 91.5 | 16.2 | 4.9 | 101.0 | 99.4 | 99.0 | 98.5 | 103.6 | RGS-Gao=91.5*
CCOc1ccc(CCNC(=O)c2[nH]c(C)c(C(C)=O)c2C)cc1OCC | · | · | · | · | 5.5 | 2.7 | 101.3 | 96.0 | 99.0 | 98.1 | 91.3
COc1ccc(NC(=O)CSc2nnc(CNC(=O)COc3ccc(Cl)cc3)o2)c(OC)c1 | 103.7 | 104.0 | 105.7 | 104.8 | · | · | · | · | · | · | ·
O=C(O)c1nccnc1C(=O)NCCc1c[nH]c2ccccc12 | 101.2 | 102.5 | ? | 101.0 | 18.6 | · | · | · | · | · | ·
